Measured values reported in ChEMBL document CHEMBL4811246, “New organoselenides (NSAIDs-Se derivatives) as potential anticancer agents: Synthesis, biological evaluation and in silico calculations” (Eur J Med Chem, 2021).
The source made the active and inactive calls. No cut-off for these calls is given here.

Tests used:
[1] = Antioxidant activity assessed as bleomycin-Fe2+-induced DNA degradation by measuring absorbance at 0.1 mg/ml after 1 hr; format: functional; set-up: unit not given here
Method in brief: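 Stopped with EDTA, then TBA (1% w/v) and HCl (25% v/v) added and heated 80 °C for 30 min. After cooling on ice, DNA damage read as absorbance increase at 532 nm. L-ascorbic acid positive control.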

Caco-2 = test: Cytotoxicity against human Caco2 cells assessed as reduction in cell viability measured upto 72 hrs by MTT assay; format: functional, cell-based; conditions: Caco-2, 72 h
Method in brief: (§1)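 ATCC cells grown in RPMI 1640 with 10% FBS and penicillin/streptomycin at 37 °C, 5% CO2. Cells seeded at 1×10^4 per well and allowed 24 h to attach, then exposed to graded compound concentrations for 24, 48 and 72 h, DMSO kept below 1.25%. MTT added 3 h before the end, formazan dissolved in DMSO, OD read at 570 nm. IC50 from viability, three repetitions, mean ± SD.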

MCF7 = test: Cytotoxicity against human MCF7 cells assessed as reduction in cell viability measured upto 72 hrs by MTT assay; format: functional, cell-based; conditions: MCF7, 72 h; method in brief: as §1
BGC-823 [2] = test: Cytotoxicity against human BGC-823 cells assessed as reduction in cell viability measured upto 72 hrs by MTT assay; format: functional, cell-based; conditions: BGC-823, 72 h; method in brief: as §1
[3] = Antioxidant activity assessed as DPPH radical scavenging activity incubated for 30 mins under dark condition relative to control; format: functional; set-up: concentration or dose not given beside the values
Method in brief: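 DPPH radical scavenging: test samples at a range of concentrations mixed with DPPH solution and held 30 min in the dark, then absorbance read at 517 nm. Ascorbic acid and ebselen served as positive controls and DMSO as negative control. % activity = [(control A − sample A)/control A] × 100. Mean ± SD of three independent experiments.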

PC-3 = test: Cytotoxicity against human PC-3 cells assessed as reduction in cell viability measured upto 72 hrs by MTT assay; format: functional, cell-based; conditions: PC-3, 72 h; method in brief: as §1
BGC-823 [4] = test: Induction of apoptosis in human BGC-823 cells assessed as upregulation of caspase-3 protein expression at IC50 after 48 hrs by ELISA; format: functional, cell-based
[5] = Antioxidant activity assessed as GPx-like activity by measuring oxidation of NADPH to NADP+ by NADPH-reductase coupled assay; format: functional
Method in brief: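 NADPH/glutathione reductase coupled GPx-like assay: 50 mM phosphate buffer with 0.1% Triton X-100, NADPH reagent containing GSH, glutathione reductase and NADPH, and compound (0.01 ml of 41 mM). Reaction started with H2O2 (0.8 mM), and A340 decrease followed over 3 min to give ΔA/min. Values background-corrected for the H2O2 plus GSH reaction. Ebselen positive control.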

BGC-823 [6] = test: Induction of apoptosis in human BGC-823 cells assessed as upregulation of IL-2 protein expression at IC50 after 48 hrs by ELISA; format: functional, cell-based
Method in brief: (§2)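 Cells harvested with trypsin and lysed by freeze-thaw in liquid nitrogen, then total protein isolated. Bcl-2 and IL-2 quantified by ELISA, read at 450 nm.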

[7] = Antioxidant activity assessed as DPPH radical scavenging activity incubated for 30 mins under dark condition relative to vitamin C; format: functional
BGC-823 [8] = test: Induction of apoptosis in human BGC-823 cells assessed as down regulation of Bcl-2 protein expression at IC50 after 48 hrs by ELISA; format: functional, cell-based; method in brief: as §2

Structure (SMILES): COc1ccc2cc(C(C)C(=O)OCCC[Se]C(F)(F)F)ccc2c1 (stereo not given)
- Activity [1]: 91.4
- IC50 (Caco-2): 16.3 µM
- IC50 (MCF7): 12.4 µM
- IC50 (BGC-823 [2]): 10.8 µM
- inhibition [3]: 37%
- IC50 (PC-3): 18.4 µM

Structure (SMILES): CC(C(=O)OCCC[Se]C(F)(F)F)c1cccc(C(=O)c2ccccc2)c1 (stereo not given)
- Activity (BGC-823 [4]): Active
- Activity [1]: 128
- IC50 (Caco-2): 9.5 µM
- IC50 (MCF7): 6.5 µM
- Activity [5]: Active
- Activity (BGC-823 [6]): Active
- IC50 (BGC-823 [2]): 4.8 µM
- inhibition [3]: 66.3%
- fold change (FC) [7]: 0.7
- Activity (BGC-823 [8]): Active
- IC50 (PC-3): 8.8 µM

Structure (SMILES): O=C1O[C@H]([C@@H](O)CO)C(O)=C1O
- Activity [1]: 297
- inhibition [3]: 96.4%
- fold change (FC) [7]: 1

Structure (SMILES): COc1ccc2c(c1)c(CC(=O)OCCC[Se]C#N)c(C)n2C(=O)c1ccc(Cl)cc1
- Activity [1]: 72.4
- IC50 (Caco-2): 32.4 µM
- IC50 (MCF7): 29.3 µM
- IC50 (BGC-823 [2]): 35.5 µM
- inhibition [3]: 44.3%
- fold change (FC) [7]: 0.4
- IC50 (PC-3): 21.8 µM

Structure (SMILES): COc1ccc2cc(C(C)C(=O)OCCC[Se]C#N)ccc2c1 (stereo not given)
- Activity [1]: 81.6
- IC50 (Caco-2): 21.5 µM
- IC50 (MCF7): 32.8 µM
- IC50 (BGC-823 [2]): 17.3 µM
- inhibition [3]: 24.6%
- IC50 (PC-3): 22 µM

Structure (SMILES): CC(C(=O)OCCC[Se]C#N)c1ccc(-c2ccccc2)c(F)c1 (stereo not given)
- Activity [1]: 86.5
- IC50 (Caco-2): 27.5 µM
- IC50 (MCF7): 22.4 µM
- IC50 (BGC-823 [2]): 29.4 µM
- inhibition [3]: 17.2%
- IC50 (PC-3): 19.7 µM

Structure (SMILES): CC(C)Cc1ccc(C(C)C(=O)O)cc1 (stereo not given) [IBUPROFEN]
- IC50 (Caco-2): > 50 µM
- IC50 (MCF7): > 50 µM
- IC50 (BGC-823 [2]): > 50 µM
- IC50 (PC-3): > 50 µM

Structure (SMILES): O=C(OCCC[Se]C(F)(F)F)c1ccccc1Nc1cccc(C(F)(F)F)c1
- Activity (BGC-823 [4]): Active
- Activity [1]: 115
- IC50 (Caco-2): 3.5 µM
- IC50 (MCF7): 4.2 µM
- Activity (BGC-823 [6]): Active
- IC50 (BGC-823 [2]): 2.7 µM
- inhibition [3]: 68.6%
- fold change (FC) [7]: 0.7
- Activity (BGC-823 [8]): Active
- IC50 (PC-3): 5.8 µM

Structure (SMILES): CCc1cccc2c3c([nH]c12)C(CC)(CC(=O)OCCC[Se]C#N)OCC3 (stereo not given)
- Activity [1]: 69.4
- IC50 (Caco-2): 11.5 µM
- IC50 (MCF7): 14.4 µM
- IC50 (BGC-823 [2]): 21.4 µM
- inhibition [3]: 30.4%
- fold change (FC) [7]: 0.3
- IC50 (PC-3): 31.4 µM

Structure (SMILES): CC(=O)Oc1ccccc1C(=O)O [ASPIRIN]
- IC50 (Caco-2): > 50 µM
- IC50 (MCF7): > 50 µM
- IC50 (BGC-823 [2]): > 50 µM
- IC50 (PC-3): > 50 µM

Structure (SMILES): N#C[Se]CCCOC(=O)c1ccccc1Nc1cccc(C(F)(F)F)c1
- Activity [1]: 76.1
- IC50 (Caco-2): 8.4 µM
- IC50 (MCF7): 14.2 µM
- IC50 (BGC-823 [2]): 13.7 µM
- inhibition [3]: 51.5%
- fold change (FC) [7]: 0.5
- IC50 (PC-3): 7.5 µM

Structure (SMILES): Cc1cccc(Nc2ccccc2C(=O)OCCC[Se]C(F)(F)F)c1C
- Activity [1]: 77.6
- IC50 (Caco-2): 13.3 µM
- IC50 (MCF7): 8.5 µM
- IC50 (BGC-823 [2]): 19.6 µM
- inhibition [3]: 23.3%
- fold change (FC) [7]: 0.3
- IC50 (PC-3): 24.5 µM

Structure (SMILES): CC1=C(CC(=O)OCCC[Se]C(F)(F)F)c2cc(F)ccc2/C1=C\c1ccc([S+](C)[O-])cc1 (stereo not given)
- Activity [1]: 73.7
- IC50 (Caco-2): 16.4 µM
- IC50 (MCF7): 19.6 µM
- Activity [5]: Active
- IC50 (BGC-823 [2]): 14.4 µM
- inhibition [3]: 44.9%
- fold change (FC) [7]: 0.5
- IC50 (PC-3): 11.6 µM

Structure (SMILES): CC1=C(CC(=O)OCCC[Se]C#N)c2cc(F)ccc2/C1=C\c1ccc([S+](C)[O-])cc1 (stereo not given)
- Activity [1]: 91.3
- IC50 (Caco-2): 28.6 µM
- IC50 (MCF7): 31.3 µM
- Activity [5]: Active
- IC50 (BGC-823 [2]): 17.5 µM
- inhibition [3]: 45.7%
- fold change (FC) [7]: 0.5
- IC50 (PC-3): 22.3 µM

Structure (SMILES): COc1ccc2cc([C@H](C)C(=O)O)ccc2c1 [NAPROXEN]
- IC50 (Caco-2): > 50 µM
- IC50 (MCF7): > 50 µM
- IC50 (BGC-823 [2]): > 50 µM
- IC50 (PC-3): > 50 µM

Structure (SMILES): CC(C(=O)OCCC[Se]C#N)c1cccc(C(=O)c2ccccc2)c1 (stereo not given)
- Activity [1]: 67.6
- IC50 (Caco-2): 19.7 µM
- IC50 (MCF7): 8.3 µM
- Activity [5]: Active
- IC50 (BGC-823 [2]): 12.6 µM
- inhibition [3]: 57.1%
- IC50 (PC-3): 12.6 µM

Structure (SMILES): CC(=O)Oc1ccccc1C(=O)OCCC[Se]C#N
- Activity [1]: 78.3
- IC50 (Caco-2): 14.5 µM
- IC50 (MCF7): 8.9 µM
- IC50 (BGC-823 [2]): 17.3 µM
- inhibition [3]: 27.3%
- fold change (FC) [7]: 0.3
- IC50 (PC-3): 11.2 µM

Structure (SMILES): O=c1[nH]cc(F)c(=O)[nH]1 [FLUOROURACIL]
- IC50 (Caco-2): 7.8 µM
- IC50 (BGC-823 [2]): 15.4 µM
- IC50 (PC-3): 9.5 µM

Structure (SMILES): CC(C)Cc1ccc(C(C)C(=O)OCCC[Se]C#N)cc1 (stereo not given)
- Activity [1]: 60.3
- IC50 (Caco-2): 14.5 µM
- IC50 (MCF7): 19.5 µM
- IC50 (BGC-823 [2]): 24.5 µM
- inhibition [3]: 31.2%
- fold change (FC) [7]: 0.3
- IC50 (PC-3): 22.5 µM

Structure (SMILES): CC(C(=O)OCCC[Se]C(F)(F)F)c1ccc(-c2ccccc2)c(F)c1 (stereo not given)
- Activity (BGC-823 [4]): Active
- Activity [1]: 119
- IC50 (Caco-2): 4.5 µM
- IC50 (MCF7): 2.7 µM
- Activity (BGC-823 [6]): Active
- IC50 (BGC-823 [2]): 2.5 µM
- inhibition [3]: 73.5%
- fold change (FC) [7]: 0.8
- Activity (BGC-823 [8]): Active
- IC50 (PC-3): 3.3 µM

Structure (SMILES): CCc1cccc2c3c([nH]c12)C(CC)(CC(=O)OCCC[Se]C(F)(F)F)OCC3 (stereo not given)
- Activity [1]: 86.4
- IC50 (Caco-2): 10.4 µM
- IC50 (MCF7): 8.7 µM
- Activity [5]: Active
- IC50 (BGC-823 [2]): 18.5 µM
- inhibition [3]: 41.4%
- fold change (FC) [7]: 0.4
- IC50 (PC-3): 19.7 µM

Structure (SMILES): CC(C)Cc1ccc(C(C)C(=O)OCCC[Se]C(F)(F)F)cc1 (stereo not given)
- Activity [1]: 95.7
- IC50 (Caco-2): 9.5 µM
- IC50 (MCF7): 9.9 µM
- Activity [5]: Active
- IC50 (BGC-823 [2]): 14.3 µM
- inhibition [3]: 48.5%
- fold change (FC) [7]: 0.5
- IC50 (PC-3): 10.4 µM

Structure (SMILES): COc1ccc2c(c1)c(CC(=O)OCCC[Se]C(F)(F)F)c(C)n2C(=O)c1ccc(Cl)cc1
- Activity [1]: 62.6
- IC50 (Caco-2): 10.5 µM
- IC50 (MCF7): 9.3 µM
- IC50 (BGC-823 [2]): 7.3 µM
- inhibition [3]: 36.6%
- fold change (FC) [7]: 0.4
- IC50 (PC-3): 7.8 µM
